One may read the MIC90 as the lowest concentration that inhibits either 90% of growth or 90% of the strains tested, depending on the study.

Holding throughout (format): functional
One assay concerns Bacillus subtilis. The assay is described as follows: Antibacterial activity against Bacillus subtilis by NCCLS broth microdilution method. A general note: Broth dilution looks for growth in wells or tubes with falling amounts of substance.
A further assay has as its system Staphylococcus aureus. The assay can be described thus: Antibacterial activity against Staphylococcus aureus by NCCLS broth microdilution method.
The next assay relates to Klebsiella pneumoniae. The assay is described as follows: Antibacterial activity against Klebsiella pneumoniae by NCCLS broth microdilution method.
The subject of a further assay is Pseudomonas aeruginosa. The assay can be described thus: Antibacterial activity against Pseudomonas aeruginosa by NCCLS broth microdilution method.
A further assay deals with Candida albicans. The assay can be described thus: Antifungal activity against Candida albicans by NCCLS broth microdilution method. The procedure, abridged: (§1)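 MIC90 was taken as the lowest concentration that inhibited 90% of pathogen growth after incubation, reported in μg/mL. Broth dilution followed the NCCLS reference standards: M27-A for yeasts and the proposed standard for conidium-forming filamentous fungi. Fluconazole was the reference drug.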

The next assay has as its system Candida parapsilosis. The assay can be described thus: Antifungal activity against Candida parapsilosis by NCCLS broth microdilution method. The procedure, abridged: as §1
The next assay concerns Aspergillus niger. The assay can be described thus: Antifungal activity against Aspergillus niger by NCCLS broth microdilution method. The procedure, abridged: as §1
Another assay concerns Cryptococcus neoformans. The assay is described as follows: Antifungal activity against Cryptococcus neoformans by NCCLS broth microdilution method. The procedure, abridged:
as §1

The mark [1] stands for this setting: Bacillus subtilis, read-out: MIC90.
The mark [2] stands for this setting: Staphylococcus aureus, read-out: MIC90.
Where [3] appears, read: Klebsiella pneumoniae, read-out: MIC90.
Where [4] appears, read: Pseudomonas aeruginosa, read-out: MIC90.
Setting [5] is: Candida albicans, read-out: MIC90.
Setting [6] is: Lodderomyces parapsilosis, read-out: MIC90.
Setting [7] is: Aspergillus niger, read-out: MIC90.
Setting [8] is: Cryptococcus neoformans, read-out: MIC90.

In brackets after ≈: the same amount, converted by molar mass.

Turning to `Cc1ccccc1C1NC(c2ccccc2C)C2(C)CCCC1/C2=N\O` (stereo unspecified), the MIC90 with Bacillus subtilis (setting [1]) was 64 µg/mL (≈ 184 µM); with Staphylococcus aureus (setting [2]), 128 µg/mL (≈ 367 µM); in the assay on Klebsiella pneumoniae (setting [3]) it was 128 µg/mL (≈ 367 µM); with Pseudomonas aeruginosa (setting [4]), more than 128 µg/mL; in the assay with Candida albicans (setting [5]), 128 µg/mL (≈ 367 µM); in the assay on Candida parapsilosis (setting [6]), more than 128 µg/mL. The values for the MIC90 in the assay on Aspergillus niger (setting [7]) and with Cryptococcus neoformans (setting [8]) were 64 µg/mL (≈ 184 µM) and more than 128 µg/mL, respectively.

Turning to `CON=C1C2CC(C)CC1C(c1cccc(F)c1)NC2c1cccc(F)c1` (stereo in doubt; 56b), the MIC90 in the assay on Bacillus subtilis amounted to 32 µg/mL (≈ 86.4 µM); against Staphylococcus aureus, 32 µg/mL (≈ 86.4 µM); against Klebsiella pneumoniae, 64 µg/mL (≈ 173 µM); against Pseudomonas aeruginosa it was 64 µg/mL (≈ 173 µM); against Candida albicans it was 8 µg/mL (≈ 21.6 µM); in the assay on Candida parapsilosis, 16 µg/mL (≈ 43.2 µM). The MIC90 turned out to be 16 µg/mL (≈ 43.2 µM) in the assay with Aspergillus niger and 32 µg/mL (≈ 86.4 µM) with Cryptococcus neoformans.

`CO/N=C1\C2CCCC1(C)C(c1ccc(Cl)cc1)NC2c1ccc(Cl)cc1` (stereo unspecified): the MIC90 with Bacillus subtilis (setting [1]) was determined as 64 µg/mL (≈ 159 µM); in the assay with Staphylococcus aureus (setting [2]), 32 µg/mL (≈ 79.3 µM); in the assay on Klebsiella pneumoniae (setting [3]), 16 µg/mL (≈ 39.7 µM); in the assay with Pseudomonas aeruginosa (setting [4]) it was 64 µg/mL (≈ 159 µM); with Candida albicans (setting [5]), 16 µg/mL (≈ 39.7 µM); in the assay with Candida parapsilosis (setting [6]), 16 µg/mL (≈ 39.7 µM). Also, the MIC90 in the assay on Aspergillus niger (setting [7]) and with Cryptococcus neoformans (setting [8]) was 8 µg/mL (≈ 19.8 µM) each time.

For `CO/N=C1\C2CCCC1(C)C(c1ccc(OC)cc1)NC2c1ccc(OC)cc1` (stereo unspecified), the MIC90 in the assay on Bacillus subtilis (setting [1]) is 64 µg/mL (≈ 162 µM); in the assay with Staphylococcus aureus (setting [2]), 16 µg/mL (≈ 40.6 µM); in the assay with Klebsiella pneumoniae (setting [3]), 64 µg/mL (≈ 162 µM); in the assay on Pseudomonas aeruginosa (setting [4]), 128 µg/mL (≈ 324 µM); in the assay with Candida albicans (setting [5]), 64 µg/mL (≈ 162 µM); in the assay on Candida parapsilosis (setting [6]), 128 µg/mL (≈ 324 µM). For the same compound, the MIC90 with Aspergillus niger (setting [7]) was 128 µg/mL (≈ 324 µM); in the assay with Cryptococcus neoformans (setting [8]) it was more than 128 µg/mL.

In the case of `CC12CCCC(/C1=N\O)C(c1ccc(F)cc1)NC2c1ccc(F)cc1` (stereo unspecified), the MIC90 in the assay on Bacillus subtilis (setting [1]) amounted to 64 µg/mL (≈ 180 µM); in the assay with Staphylococcus aureus (setting [2]), 16 µg/mL (≈ 44.9 µM); in the assay with Klebsiella pneumoniae (setting [3]) it was 32 µg/mL (≈ 89.8 µM); in the assay on Pseudomonas aeruginosa (setting [4]), 64 µg/mL (≈ 180 µM); with Candida albicans (setting [5]), 16 µg/mL (≈ 44.9 µM); in the assay on Candida parapsilosis (setting [6]) it was 32 µg/mL (≈ 89.8 µM). Moreover, the MIC90 in the assay with Aspergillus niger (setting [7]) was 64 µg/mL (≈ 180 µM); with Cryptococcus neoformans (setting [8]), 32 µg/mL (≈ 89.8 µM).

Regarding `CON=C1C2CC(C)CC1C(c1cccc(F)c1)NC2c1cccc(F)c1` (stereo in doubt; 56a), the MIC90 was found to be 16 µg/mL (≈ 43.2 µM) in the assay on Bacillus subtilis (setting [1]); 16 µg/mL (≈ 43.2 µM) in the assay on Staphylococcus aureus (setting [2]); 64 µg/mL (≈ 173 µM) in the assay with Klebsiella pneumoniae (setting [3]); 64 µg/mL (≈ 173 µM) in the assay on Pseudomonas aeruginosa (setting [4]); 32 µg/mL (≈ 86.4 µM) with Candida albicans; 32 µg/mL (≈ 86.4 µM) in the assay with Candida parapsilosis (setting [6]). The MIC90 in the assay on Aspergillus niger and with Cryptococcus neoformans (setting [8]) was 64 µg/mL (≈ 173 µM) in each case.

For the compound `CC1CC2C(=NO)C(C1)C(c1ccccc1F)NC2c1ccccc1F` (stereo in doubt; 49b), the MIC90 amounted to 32 µg/mL (≈ 89.8 µM) in the assay on Bacillus subtilis; 32 µg/mL (≈ 89.8 µM) with Staphylococcus aureus; 64 µg/mL (≈ 180 µM) against Klebsiella pneumoniae; 128 µg/mL (≈ 359 µM) against Pseudomonas aeruginosa; 16 µg/mL (≈ 44.9 µM) against Candida albicans; 32 µg/mL (≈ 89.8 µM) against Candida parapsilosis. In addition, the MIC90 was 4 µg/mL (≈ 11.2 µM) with Aspergillus niger and 16 µg/mL (≈ 44.9 µM) in the assay with Cryptococcus neoformans.

For the compound `CO/N=C1\C2CCCC1(C)C(c1cccc(Cl)c1)NC2c1cccc(Cl)c1` (stereo unspecified), the MIC90 in the assay on Bacillus subtilis (setting [1]) amounted to 128 µg/mL (≈ 317 µM); in the assay on Staphylococcus aureus (setting [2]), 64 µg/mL (≈ 159 µM); in the assay on Klebsiella pneumoniae (setting [3]), 32 µg/mL (≈ 79.3 µM); with Pseudomonas aeruginosa (setting [4]), 64 µg/mL (≈ 159 µM); in the assay with Candida albicans (setting [5]) it was 32 µg/mL (≈ 79.3 µM); in the assay with Candida parapsilosis (setting [6]), 32 µg/mL (≈ 79.3 µM). Also, the MIC90 with Aspergillus niger (setting [7]) amounted to 128 µg/mL (≈ 317 µM); with Cryptococcus neoformans (setting [8]), 64 µg/mL (≈ 159 µM).

As for `CC12CCCC(/C1=N\O)C(c1ccccc1Cl)NC2c1ccccc1Cl` (stereo unspecified), the MIC90 with Bacillus subtilis (setting [1]) was 64 µg/mL (≈ 164 µM); in the assay on Staphylococcus aureus (setting [2]) it was 8 µg/mL (≈ 20.5 µM); in the assay with Klebsiella pneumoniae (setting [3]) it was 16 µg/mL (≈ 41.1 µM); in the assay with Pseudomonas aeruginosa (setting [4]), 32 µg/mL (≈ 82.2 µM); in the assay on Candida albicans (setting [5]), 64 µg/mL (≈ 164 µM); with Candida parapsilosis (setting [6]) it was 8 µg/mL (≈ 20.5 µM). The MIC90 in the assay with Aspergillus niger (setting [7]) is 16 µg/mL (≈ 41.1 µM); in the assay with Cryptococcus neoformans (setting [8]), 8 µg/mL (≈ 20.5 µM).

On to `CO/N=C1\C2CCCC1(C)C(c1ccccc1C)NC2c1ccccc1C` (stereo unspecified), for which the MIC90 with Bacillus subtilis (setting [1]) amounted to 32 µg/mL (≈ 88.3 µM); in the assay on Staphylococcus aureus (setting [2]), 32 µg/mL (≈ 88.3 µM); in the assay with Klebsiella pneumoniae (setting [3]), 128 µg/mL (≈ 353 µM); with Pseudomonas aeruginosa (setting [4]) it was 128 µg/mL (≈ 353 µM); in the assay on Candida albicans (setting [5]), 64 µg/mL (≈ 177 µM); with Candida parapsilosis (setting [6]), 128 µg/mL (≈ 353 µM). Besides, the MIC90 in the assay with Aspergillus niger (setting [7]) turned out to be 64 µg/mL (≈ 177 µM); in the assay with Cryptococcus neoformans (setting [8]), 128 µg/mL (≈ 353 µM).

In the case of `COc1cccc(C2NC(c3cccc(OC)c3)C3(C)CCCC2/C3=N\O)c1` (stereo unspecified), the MIC90 is 128 µg/mL (≈ 336 µM) in the assay on Bacillus subtilis (setting [1]); 128 µg/mL (≈ 336 µM) in the assay with Staphylococcus aureus (setting [2]); more than 128 µg/mL in the assay on Klebsiella pneumoniae (setting [3]); more than 128 µg/mL in the assay on Pseudomonas aeruginosa (setting [4]); more than 128 µg/mL with Candida albicans (setting [5]); more than 128 µg/mL in the assay with Candida parapsilosis (setting [6]). The MIC90 is more than 128 µg/mL with Aspergillus niger (setting [7]) and 128 µg/mL (≈ 336 µM) in the assay on Cryptococcus neoformans (setting [8]).

With `CO/N=C1\C2CCCC1(C)C(c1cccc(F)c1)NC2c1cccc(F)c1` (stereo unspecified), the MIC90 was determined as 128 µg/mL (≈ 346 µM) with Bacillus subtilis (setting [1]); 16 µg/mL (≈ 43.2 µM) with Staphylococcus aureus (setting [2]); 32 µg/mL (≈ 86.4 µM) in the assay on Klebsiella pneumoniae (setting [3]); 32 µg/mL (≈ 86.4 µM) with Pseudomonas aeruginosa (setting [4]); 16 µg/mL (≈ 43.2 µM) in the assay on Candida albicans (setting [5]); 64 µg/mL (≈ 173 µM) with Candida parapsilosis (setting [6]). Besides, the MIC90 in the assay with Aspergillus niger (setting [7]) worked out at 64 µg/mL (≈ 173 µM); in the assay on Cryptococcus neoformans (setting [8]), 128 µg/mL (≈ 346 µM).

(Values after ChEMBL document CHEMBL1154956, “Stereospecific synthesis of oximes and oxime ethers of 3-azabicycles: A SAR study towards antimicrobial agents” (2010).)
